Laboratory results: ChEMBL document CHEMBL5653622 (Oncotarget, 2016)
Activity calls are given as the source filed them. No cut-off for these calls is given here.

Legend:
[1] = target: Tau-tubulin kinase 1 (Homo sapiens) (UniProt Q5TCY1); test: Inhibition of human TTBK1 assessed as remaining activity at 10 uM in presence of ATP by radiometric kinase assay relative to control
[2] = target: MAP kinase-activated protein kinase 2 (Homo sapiens) (UniProt P49137); test: Inhibition of human MAPKAP-K2 assessed as remaining activity at 10 uM in presence of ATP by radiometric kinase assay relative to control
[3] = target: Dual specificity tyrosine-phosphorylation-regulated kinase 3 (Homo sapiens) (UniProt O43781); test: Inhibition of human DYRK3 assessed as remaining activity at 10 uM in presence of ATP by radiometric kinase assay relative to control
[4] = target: Inhibitor of nuclear factor kappa-B kinase subunit beta (Homo sapiens) (UniProt O14920); test: Inhibition of human IKKb assessed as remaining activity at 10 uM in presence of ATP by radiometric kinase assay relative to control
[5] = Cmax in BALB/C mouse spleen at 10 mg/kg, iv by LC/MS-MS analysis; assay type: ADME, organism-based
Outline: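 Female BALB/c mice received a single 10mg/kg bolus i.v. or p.o. Plasma (and spleen homogenate) extracted with methanol containing internal standards. Concentrations were measured by LC/MS-MS and PK parameters calculated with modelling software.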

[6] = AUC (0 to infinity) in BALB/C mouse spleen at 10 mg/kg, po by LC/MS-MS analysis; assay type: ADME, organism-based
[7] = target: Mitogen-activated protein kinase 12 (Homo sapiens) (UniProt P53778); test: Inhibition of human p38g MAPK assessed as remaining activity at 10 uM in presence of ATP by radiometric kinase assay relative to control
[8] = target: Proto-oncogene tyrosine-protein kinase Src (Homo sapiens) (UniProt P12931); test: Inhibition of human Src assessed as remaining activity at 10 uM in presence of ATP by radiometric kinase assay relative to control
[9] = Tmax in BALB/C mouse plasma at 10 mg/kg, iv by LC/MS-MS analysis; assay type: ADME, organism-based
[10] = target: Mitogen-activated protein kinase 11 (Homo sapiens) (UniProt Q15759); test: Inhibition of human p38b MAPK assessed as remaining activity at 10 uM in presence of ATP by radiometric kinase assay relative to control
[11] = target: Tyrosine-protein kinase CSK (Homo sapiens) (UniProt P41240); test: Inhibition of human CSK assessed as remaining activity at 10 uM in presence of ATP by radiometric kinase assay relative to control
[12] = target: Ribosomal protein S6 kinase alpha-5 (Homo sapiens) (UniProt O75582); test: Inhibition of human MSK1 assessed as remaining activity at 10 uM in presence of ATP by radiometric kinase assay relative to control
[13] = target: Ribosomal protein S6 kinase alpha-1 (Homo sapiens, UniProt Q15418); test: Inhibition of human RSK1 at 10 uM in presence of ATP by radiometric kinase assay relative to control
[14] = Toxicity in Emu-Myc driven transgenic mouse transplant model of B-cell lymphoma assessed as reduction in weight of the inguinal lymph nodes at 150 mg/kg, po administered for 9 days; assay type: organism-based; details: in vivo, 216 h, time 9 day
[15] = target: Serine/threonine-protein kinase STK11 (Homo sapiens) (UniProt Q15831); test: Inhibition of human LKB1 assessed as remaining activity at 10 uM in presence of ATP by radiometric kinase assay relative to control
[16] = target: Dual specificity mitogen-activated protein kinase kinase 1 (Homo sapiens) (UniProt Q02750); test: Inhibition of human MKK1 assessed as remaining activity at 10 uM in presence of ATP by radiometric kinase assay relative to control
[17] = Tmax in BALB/C mouse spleen at 10 mg/kg, iv by LC/MS-MS analysis; assay type: ADME, organism-based
[18] = target: Serine/threonine-protein kinase pim-2 (Homo sapiens) (UniProt Q9P1W9); test: Inhibition of human PIM2 assessed as remaining activity at 10 uM in presence of ATP by radiometric kinase assay relative to control
[19] = target: MAP/microtubule affinity-regulating kinase 3 (Homo sapiens, UniProt P27448); test: Inhibition of human MARK3 at 10 uM in presence of ATP by radiometric kinase assay relative to control
[20] = tested on: HT-29; test: Induction of apoptosis in human HT-29 cells assessed as increased in cleaved PARP in presence of gemcitabine by Western blotting analysis; assay type: functional, cell-based
[21] = target: Ephrin type-A receptor 4 (Homo sapiens) (UniProt P54764); test: Inhibition of human EPH-A4 assessed as remaining activity at 10 uM in presence of ATP by radiometric kinase assay relative to control
[22] = target: RAC-beta serine/threonine-protein kinase (Homo sapiens) (UniProt P31751); test: Inhibition of human PKBb assessed as remaining activity at 10 uM in presence of ATP by radiometric kinase assay relative to control
[23] = target: Inhibitor of nuclear factor kappa-B kinase subunit epsilon (Homo sapiens) (UniProt Q14164); test: Inhibition of human IKKe assessed as remaining activity at 10 uM in presence of ATP by radiometric kinase assay relative to control
[24] = tested on: Mus musculus; test: In vivo inhibition of total CHK1 in CRTac:Ncr-Fox1 athymic mouse xenografted with human Calu-6 cells at 150 mg/kg, po in presence of gemcitabine and carboplatin by ELISA analysis; assay type: functional, organism-based
[25] = tested on: Mus musculus; test: In vivo inhibition of CHK1 in CRTac:Ncr-Fox1 athymic mouse xenografted with human Calu-6 cells assessed as enhanced phosphorylation CHK1 at […] on 150 mg/kg, po in presence of gemcitabine and carboplatin by Western blotting analysis; assay type: functional, organism-based
Outline: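 Female CRTac:Ncr-Fox1(nu) athymic mice carried s.c. Calu6 xenografts. Tumors were taken 6h after the last inhibitor dose, lysed in CHAPS buffer, and immunoblotted with GAPDH as loading control.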

[26] = target: Serine/threonine-protein kinase 33 (Homo sapiens) (UniProt Q9BYT3); test: Inhibition of human STK33 assessed as remaining activity at 10 uM in presence of ATP by radiometric kinase assay relative to control
[27] = Toxicity in Emu-Myc driven transgenic mouse transplant model of B-cell lymphoma assessed as reduction in weight of kidney at 150 mg/kg, po administered for 9 days; assay type: organism-based; details: in vivo, 216 h, time 9 day
[28] = target: Myosin light chain kinase, smooth muscle (Homo sapiens) (UniProt Q15746); test: Inhibition of human SmMLCK assessed as remaining activity at 10 uM in presence of ATP by radiometric kinase assay relative to control
[29] = target: Serine/threonine-protein kinase MARK2 (Homo sapiens) (UniProt Q7KZI7); test: Inhibition of human MARK2 assessed as remaining activity at 10 uM in presence of ATP by radiometric kinase assay relative to control
[30] = target: Casein kinase 2 (Homo sapiens) (UniProt P67870+P68400+P19784+Q8NEV1); test: Inhibition of human CK2 assessed as remaining activity at 10 uM in presence of ATP by radiometric kinase assay relative to control; assay type: protein assay

Myosin light chain kinase, smooth muscle (Homo sapiens), sequence (Q15746 whole entry): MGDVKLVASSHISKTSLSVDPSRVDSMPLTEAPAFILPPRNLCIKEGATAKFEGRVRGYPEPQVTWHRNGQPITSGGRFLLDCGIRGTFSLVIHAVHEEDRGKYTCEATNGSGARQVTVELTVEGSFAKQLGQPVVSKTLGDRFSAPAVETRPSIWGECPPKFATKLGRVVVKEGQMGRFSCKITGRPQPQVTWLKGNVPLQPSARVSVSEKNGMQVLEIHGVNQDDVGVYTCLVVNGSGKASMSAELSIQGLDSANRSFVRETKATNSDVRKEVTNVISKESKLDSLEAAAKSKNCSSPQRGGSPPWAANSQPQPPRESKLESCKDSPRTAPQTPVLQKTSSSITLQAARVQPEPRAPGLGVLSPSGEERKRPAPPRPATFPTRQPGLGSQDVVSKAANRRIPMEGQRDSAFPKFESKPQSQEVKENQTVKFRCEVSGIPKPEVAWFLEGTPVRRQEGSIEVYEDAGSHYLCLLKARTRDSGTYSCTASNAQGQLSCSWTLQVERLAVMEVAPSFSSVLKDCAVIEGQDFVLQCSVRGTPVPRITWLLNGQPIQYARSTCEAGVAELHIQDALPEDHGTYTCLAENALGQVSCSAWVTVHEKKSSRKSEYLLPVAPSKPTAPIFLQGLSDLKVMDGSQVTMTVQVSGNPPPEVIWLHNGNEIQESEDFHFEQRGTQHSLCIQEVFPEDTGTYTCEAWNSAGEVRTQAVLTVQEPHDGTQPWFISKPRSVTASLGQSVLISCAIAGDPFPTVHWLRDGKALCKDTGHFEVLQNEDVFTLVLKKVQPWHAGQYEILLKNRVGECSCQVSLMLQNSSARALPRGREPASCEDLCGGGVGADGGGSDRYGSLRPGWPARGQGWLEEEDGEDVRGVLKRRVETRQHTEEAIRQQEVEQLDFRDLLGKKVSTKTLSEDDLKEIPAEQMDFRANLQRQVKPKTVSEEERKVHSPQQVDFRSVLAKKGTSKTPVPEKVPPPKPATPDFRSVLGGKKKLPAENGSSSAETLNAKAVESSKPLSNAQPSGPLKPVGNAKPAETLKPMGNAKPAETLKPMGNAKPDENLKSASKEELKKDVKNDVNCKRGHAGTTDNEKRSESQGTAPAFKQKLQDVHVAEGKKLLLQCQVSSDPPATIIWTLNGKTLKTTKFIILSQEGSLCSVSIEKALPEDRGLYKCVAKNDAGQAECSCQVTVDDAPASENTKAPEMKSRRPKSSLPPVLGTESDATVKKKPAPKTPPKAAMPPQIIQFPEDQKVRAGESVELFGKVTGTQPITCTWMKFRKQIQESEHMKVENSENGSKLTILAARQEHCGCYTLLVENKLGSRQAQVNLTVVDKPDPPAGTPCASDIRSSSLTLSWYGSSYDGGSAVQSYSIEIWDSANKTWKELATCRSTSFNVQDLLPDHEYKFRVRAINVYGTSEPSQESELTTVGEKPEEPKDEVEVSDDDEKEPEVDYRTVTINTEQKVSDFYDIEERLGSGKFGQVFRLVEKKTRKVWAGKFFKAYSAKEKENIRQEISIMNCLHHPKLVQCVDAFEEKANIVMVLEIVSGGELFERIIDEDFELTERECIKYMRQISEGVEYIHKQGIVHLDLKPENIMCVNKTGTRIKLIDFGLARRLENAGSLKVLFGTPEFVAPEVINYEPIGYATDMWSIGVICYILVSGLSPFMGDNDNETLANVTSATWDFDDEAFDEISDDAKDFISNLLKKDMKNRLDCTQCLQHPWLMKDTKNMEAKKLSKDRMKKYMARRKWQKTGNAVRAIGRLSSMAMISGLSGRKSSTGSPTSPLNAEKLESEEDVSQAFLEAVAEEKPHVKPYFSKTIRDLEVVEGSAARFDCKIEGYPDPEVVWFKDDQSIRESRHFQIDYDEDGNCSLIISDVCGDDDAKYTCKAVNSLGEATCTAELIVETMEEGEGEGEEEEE
Ephrin type-A receptor 4 (Homo sapiens), sequence (P54764 whole entry): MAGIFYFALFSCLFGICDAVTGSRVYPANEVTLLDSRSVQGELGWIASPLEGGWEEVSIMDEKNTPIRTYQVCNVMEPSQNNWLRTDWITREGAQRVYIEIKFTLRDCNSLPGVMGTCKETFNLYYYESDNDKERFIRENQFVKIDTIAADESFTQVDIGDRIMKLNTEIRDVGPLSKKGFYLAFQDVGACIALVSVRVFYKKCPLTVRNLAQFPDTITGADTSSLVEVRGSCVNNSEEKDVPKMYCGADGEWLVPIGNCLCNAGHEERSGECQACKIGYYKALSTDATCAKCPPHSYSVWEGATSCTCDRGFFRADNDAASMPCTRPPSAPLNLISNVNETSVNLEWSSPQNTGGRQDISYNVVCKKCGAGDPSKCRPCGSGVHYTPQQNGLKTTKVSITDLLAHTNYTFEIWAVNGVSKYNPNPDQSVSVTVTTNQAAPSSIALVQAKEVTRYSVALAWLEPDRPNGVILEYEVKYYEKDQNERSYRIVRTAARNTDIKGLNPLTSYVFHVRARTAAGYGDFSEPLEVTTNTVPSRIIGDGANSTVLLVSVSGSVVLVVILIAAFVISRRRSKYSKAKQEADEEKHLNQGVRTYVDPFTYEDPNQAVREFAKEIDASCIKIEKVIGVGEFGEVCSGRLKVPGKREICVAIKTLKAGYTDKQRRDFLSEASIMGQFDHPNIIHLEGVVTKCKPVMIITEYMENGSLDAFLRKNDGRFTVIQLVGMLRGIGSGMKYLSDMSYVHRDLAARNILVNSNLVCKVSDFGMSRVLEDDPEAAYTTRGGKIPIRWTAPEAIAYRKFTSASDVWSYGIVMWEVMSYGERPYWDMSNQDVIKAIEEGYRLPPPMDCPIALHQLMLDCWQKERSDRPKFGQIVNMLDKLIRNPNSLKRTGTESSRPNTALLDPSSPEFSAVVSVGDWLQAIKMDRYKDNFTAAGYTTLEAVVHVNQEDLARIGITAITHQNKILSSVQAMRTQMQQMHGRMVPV
Serine/threonine-protein kinase STK11 (Homo sapiens), sequence (Q15831 whole entry): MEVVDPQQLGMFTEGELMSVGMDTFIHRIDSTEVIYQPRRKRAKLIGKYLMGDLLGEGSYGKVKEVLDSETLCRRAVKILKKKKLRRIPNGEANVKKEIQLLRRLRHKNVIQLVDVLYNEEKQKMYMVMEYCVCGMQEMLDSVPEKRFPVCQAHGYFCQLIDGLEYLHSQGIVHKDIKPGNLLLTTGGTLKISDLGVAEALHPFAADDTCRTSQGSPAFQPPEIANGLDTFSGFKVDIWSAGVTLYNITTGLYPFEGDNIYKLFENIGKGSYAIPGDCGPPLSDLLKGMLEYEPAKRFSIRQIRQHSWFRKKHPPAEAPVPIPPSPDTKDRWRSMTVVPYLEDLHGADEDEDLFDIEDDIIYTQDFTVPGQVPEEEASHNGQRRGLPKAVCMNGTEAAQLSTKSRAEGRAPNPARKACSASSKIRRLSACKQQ
Inhibitor of nuclear factor kappa-B kinase subunit epsilon (Homo sapiens), sequence (Q14164 whole entry): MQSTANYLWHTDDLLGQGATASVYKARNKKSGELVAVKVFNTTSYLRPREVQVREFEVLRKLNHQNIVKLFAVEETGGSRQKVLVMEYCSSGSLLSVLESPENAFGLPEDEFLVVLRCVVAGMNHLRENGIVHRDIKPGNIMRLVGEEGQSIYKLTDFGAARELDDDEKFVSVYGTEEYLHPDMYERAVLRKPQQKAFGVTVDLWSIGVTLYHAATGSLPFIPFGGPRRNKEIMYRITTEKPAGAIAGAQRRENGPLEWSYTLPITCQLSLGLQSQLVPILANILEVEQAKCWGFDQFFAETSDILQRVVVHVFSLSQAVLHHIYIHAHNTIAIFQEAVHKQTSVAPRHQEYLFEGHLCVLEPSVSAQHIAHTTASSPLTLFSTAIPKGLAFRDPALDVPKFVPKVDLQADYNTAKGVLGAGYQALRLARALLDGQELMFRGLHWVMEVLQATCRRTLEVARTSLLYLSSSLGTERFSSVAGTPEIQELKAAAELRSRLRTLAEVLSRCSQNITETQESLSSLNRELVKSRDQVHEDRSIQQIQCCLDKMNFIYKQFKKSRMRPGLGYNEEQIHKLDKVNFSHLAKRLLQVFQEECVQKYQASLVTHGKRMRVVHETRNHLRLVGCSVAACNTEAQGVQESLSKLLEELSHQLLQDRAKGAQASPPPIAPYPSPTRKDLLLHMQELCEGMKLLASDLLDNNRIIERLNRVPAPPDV
Ribosomal protein S6 kinase alpha-5 (Homo sapiens), sequence (O75582 whole entry, looked up): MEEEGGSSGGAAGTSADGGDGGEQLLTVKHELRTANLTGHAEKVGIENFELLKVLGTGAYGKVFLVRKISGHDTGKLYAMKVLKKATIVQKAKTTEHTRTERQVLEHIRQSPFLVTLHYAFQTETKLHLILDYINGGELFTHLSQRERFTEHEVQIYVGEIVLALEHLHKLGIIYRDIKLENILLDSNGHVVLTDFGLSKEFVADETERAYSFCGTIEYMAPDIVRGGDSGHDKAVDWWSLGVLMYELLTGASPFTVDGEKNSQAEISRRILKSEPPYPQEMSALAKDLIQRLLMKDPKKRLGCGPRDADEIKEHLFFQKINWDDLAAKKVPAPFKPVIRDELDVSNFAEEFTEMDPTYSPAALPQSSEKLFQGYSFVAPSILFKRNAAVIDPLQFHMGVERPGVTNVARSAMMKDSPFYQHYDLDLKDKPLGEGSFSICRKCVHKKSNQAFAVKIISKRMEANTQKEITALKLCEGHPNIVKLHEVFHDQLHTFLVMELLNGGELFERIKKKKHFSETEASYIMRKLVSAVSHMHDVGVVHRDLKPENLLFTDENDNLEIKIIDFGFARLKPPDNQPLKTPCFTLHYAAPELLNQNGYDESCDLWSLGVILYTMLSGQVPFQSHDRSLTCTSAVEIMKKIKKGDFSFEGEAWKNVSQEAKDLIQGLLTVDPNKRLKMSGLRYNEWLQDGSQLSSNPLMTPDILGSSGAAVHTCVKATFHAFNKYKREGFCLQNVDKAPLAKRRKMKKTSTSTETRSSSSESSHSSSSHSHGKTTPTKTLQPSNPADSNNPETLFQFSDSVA

## N#Cc1cnc(Nc2cc(NC[C@H]3CNCCO3)c(C(F)(F)F)cn2)cn1 [SRA-737]
[1]
  Activity: 82%
[2]
  Activity: 94%
[3]
  Activity: 24%
[4]
  Activity: 91%
[5]
  Cmax: 44.7 µM
[6]
  AUC(0-inf): 223 µM·h
[7]
  Activity: 95%
[8]
  Activity: 93%
[9]
  Tmax: 4.98 min
[10]
  Activity: 90%
[11]
  Activity: 82%
[12]
  Activity: 30%
[13]
  inhibition: 93%
[14]
  Activity: Toxic
[15]
  Activity: 44%
[16]
  Activity: 68%
[17]
  Tmax: 30 min
[18]
  Activity: 88%
[19]
  inhibition: 87%
[20]
  Activity: Active
[21]
  Activity: 71%
[22]
  Activity: 100%
[23]
  Activity: 102%
[24]
  inhibition: Active
[25]
  Activity: Active
[26]
  Activity: 39%
[27]
  Activity: Toxic
[28]
  Activity: 84%
[29]
  Activity: 21%
[30]
  Activity: 81%
